pIC50: −log10 of the molar value.
Legend:
[1] = biological target: Peptidyl-prolyl cis-trans isomerase FKBP1A (Homo sapiens, UniProt P62942); test: Inhibitory binding activity against human Immunophilin-FK-506 binding protein 12
How it was run: (§1)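 IC50 values are reported as mean ± SD for the stated number of determinations, using human cells or protein.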

Rattus norvegicus = test: Inhibition of rat popliteal lymph node (PLN) hyperplasia when given ip; format: functional
How it was run: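 Popliteal lymph node hyperplasia is induced in Lewis rats by Brown Norway rat cells, and its inhibition is measured.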

Homo sapiens = organism: Homo sapiens; test: Inhibition of human mixed lymphocyte response (MLR); format: functional; how it was run: as §1

Chain of Peptidyl-prolyl cis-trans isomerase FKBP1A (P62942 whole entry): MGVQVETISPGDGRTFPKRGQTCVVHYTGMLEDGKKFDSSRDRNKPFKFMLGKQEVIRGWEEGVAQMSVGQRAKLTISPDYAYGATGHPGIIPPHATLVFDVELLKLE

pIC50 [1] | pIC50 (Homo sapiens) | Compound | ED50 (Rattus norvegicus) [mg/kg/day]
9.40 | 9.19 | CC[C@@H]1/C=C(\C)C[C@H](C)C[C@H](OC)[C@H]2O[C@@](O)(C(=O)C(=O)N3CCCC[C@H]3C(=O)O[C@H](/C(C)=C/C3CC[C@@H](OCC(=O)N(C)CCc4ccccc4)[C@H](OC)C3)[C@H](C)[C@@H](O)CC1=O)[C@H](C)C[C@@H]2OC (some centres undefined) | > 3
6.33 | 9.85 | CC[C@@H]1/C=C(\C)C[C@H](C)C[C@H](OC)[C@H]2O[C@@](O)(C(=O)C(=O)N3CCCC[C@H]3C(=O)O[C@H](/C(C)=C/C3CC[C@@H](OCC(=O)Nc4cccc(C(F)(F)F)c4)[C@H](OC)C3)[C@H](C)[C@@H](O)CC1=O)[C@H](C)C[C@@H]2OC (some centres undefined) | –
8.62 | 10.30 | CC[C@@H]1/C=C(\C)C[C@H](C)C[C@H](OC)[C@H]2O[C@@](O)(C(=O)C(=O)N3CCCC[C@H]3C(=O)O[C@H](/C(C)=C/C3CC[C@@H](OCC(=O)Nc4ccccn4)[C@H](OC)C3)[C@H](C)[C@@H](O)CC1=O)[C@H](C)C[C@@H]2OC (some centres undefined) | –
7.89 | 9.47 | CC[C@@H]1/C=C(\C)C[C@H](C)C[C@H](OC)[C@H]2O[C@@](O)(C(=O)C(=O)N3CCCC[C@H]3C(=O)O[C@H](/C(C)=C/C3CC[C@@H](OCC(=O)NCCc4ccccc4)[C@H](OC)C3)[C@H](C)[C@@H](O)CC1=O)[C@H](C)C[C@@H]2OC (some centres undefined) | > 3
7.30 | 10.40 | CC[C@@H]1/C=C(\C)C[C@H](C)C[C@H](OC)[C@H]2O[C@@](O)(C(=O)C(=O)N3CCCC[C@H]3C(=O)O[C@H](/C(C)=C/C3CC[C@@H](OCC(=O)Nc4ccc(OC)cc4)[C@H](OC)C3)[C@H](C)[C@@H](O)CC1=O)[C@H](C)C[C@@H]2OC (some centres undefined) | –
8.25 | 10.05 | CC[C@@H]1/C=C(\C)C[C@H](C)C[C@H](OC)[C@H]2O[C@@](O)(C(=O)C(=O)N3CCCC[C@H]3C(=O)O[C@H](/C(C)=C/C3CC[C@@H](OCC(=O)N(C)Cc4ccccc4)[C@H](OC)C3)[C@H](C)[C@@H](O)CC1=O)[C@H](C)C[C@@H]2OC (some centres undefined) | > 3
6.24 | 9.64 | CC[C@@H]1/C=C(\C)C[C@H](C)C[C@H](OC)[C@H]2O[C@@](O)(C(=O)C(=O)N3CCCC[C@H]3C(=O)O[C@H](/C(C)=C/C3CC[C@@H](OCC(=O)Nc4ccc(C(F)(F)F)cc4)[C@H](OC)C3)[C@H](C)[C@@H](O)CC1=O)[C@H](C)C[C@@H]2OC (some centres undefined) | –
8.49 | 9.80 | CC[C@@H]1/C=C(\C)C[C@H](C)C[C@H](OC)[C@H]2O[C@@](O)(C(=O)C(=O)N3CCCC[C@H]3C(=O)O[C@H](/C(C)=C/C3CC[C@@H](OCC(=O)Nc4ccncc4)[C@H](OC)C3)[C@H](C)[C@@H](O)CC1=O)[C@H](C)C[C@@H]2OC (some centres undefined) | –
7.15 | 10.70 | CC[C@@H]1/C=C(\C)C[C@H](C)C[C@H](OC)[C@H]2O[C@@](O)(C(=O)C(=O)N3CCCC[C@H]3C(=O)O[C@H](/C(C)=C/C3CC[C@@H](OCC(=O)Nc4ccc(C)cc4)[C@H](OC)C3)[C@H](C)[C@@H](O)CC1=O)[C@H](C)C[C@@H]2OC (some centres undefined) | –
7.17 | 8.12 | CC[C@@H]1/C=C(\C)C[C@H](C)C[C@H](OC)[C@H]2O[C@@](O)(C(=O)C(=O)N3CCCCC3C(=O)O[C@H](/C(C)=C/C3CC[C@@H](OCC(=O)OCc4ccccc4)[C@H](OC)C3)[C@H](C)[C@@H](O)CC1=O)[C@H](C)C[C@@H]2OC (some centres undefined) | > 3
8.54 | 9.59 | CC[C@@H]1/C=C(\C)C[C@H](C)C[C@H](OC)[C@H]2O[C@@](O)(C(=O)C(=O)N3CCCC[C@H]3C(=O)O[C@H](/C(C)=C/C3CC[C@@H](OCC(=O)N(C)c4ccccc4)[C@H](OC)C3)[C@H](C)[C@@H](O)CC1=O)[C@H](C)C[C@@H]2OC (some centres undefined) | 1.9
8.03 | 9.04 | CCOC(=O)CO[C@@H]1CCC(/C=C(\C)[C@H]2OC(=O)[C@@H]3CCCCN3C(=O)C(=O)[C@]3(O)O[C@H]([C@@H](OC)C[C@@H](C)C/C(C)=C/[C@@H](CC)C(=O)C[C@H](O)[C@H]2C)[C@@H](OC)C[C@H]3C)C[C@H]1OC (some centres undefined) | > 3
6.74 | 10.15 | CC[C@@H]1/C=C(\C)C[C@H](C)C[C@H](OC)[C@H]2O[C@@](O)(C(=O)C(=O)N3CCCC[C@H]3C(=O)O[C@H](/C(C)=C/C3CC[C@@H](OCC(=O)Nc4ccc(Cl)cc4)[C@H](OC)C3)[C@H](C)[C@@H](O)CC1=O)[C@H](C)C[C@@H]2OC (some centres undefined) | –
7.72 | 9.24 | CC[C@@H]1/C=C(\C)C[C@H](C)C[C@H](OC)[C@H]2O[C@@](O)(C(=O)C(=O)N3CCCC[C@H]3C(=O)O[C@H](/C(C)=C/C3CC[C@@H](OCC(=O)Nc4ccc(N5CCOCC5)cc4)[C@H](OC)C3)[C@H](C)[C@@H](O)CC1=O)[C@H](C)C[C@@H]2OC (some centres undefined) | –
6.30 | 9.26 | CC[C@@H]1/C=C(\C)C[C@H](C)C[C@H](OC)[C@H]2O[C@@](O)(C(=O)C(=O)N3CCCC[C@H]3C(=O)O[C@H](/C(C)=C/C3CC[C@@H](OCC(=O)Nc4ccc(Cl)c(Cl)c4)[C@H](OC)C3)[C@H](C)[C@@H](O)CC1=O)[C@H](C)C[C@@H]2OC (some centres undefined) | –
8.48 | 10.00 | CC[C@@H]1/C=C(\C)C[C@H](C)C[C@H](OC)[C@H]2O[C@@](O)(C(=O)C(=O)N3CCCC[C@H]3C(=O)O[C@H](/C(C)=C/C3CC[C@@H](OCC(=O)Nc4cccnc4)[C@H](OC)C3)[C@H](C)[C@@H](O)CC1=O)[C@H](C)C[C@@H]2OC (some centres undefined) | –
6.74 | 9.80 | CC[C@@H]1/C=C(\C)C[C@H](C)C[C@H](OC)[C@H]2O[C@@](O)(C(=O)C(=O)N3CCCC[C@H]3C(=O)O[C@H](/C(C)=C/C3CC[C@@H](OCC(=O)Nc4cccc(F)c4)[C@H](OC)C3)[C@H](C)[C@@H](O)CC1=O)[C@H](C)C[C@@H]2OC (some centres undefined) | –
8.70 | 9.33 | CC[C@@H]1/C=C(\C)C[C@H](C)C[C@H](OC)[C@H]2O[C@@](O)(C(=O)C(=O)N3CCCC[C@H]3C(=O)O[C@H](/C(C)=C/C3CC[C@@H](OCC(=O)NC4CCCCC4)[C@H](OC)C3)[C@H](C)[C@@H](O)CC1=O)[C@H](C)C[C@@H]2OC (some centres undefined) | –
7.34 | 10.52 | CC[C@@H]1/C=C(\C)C[C@H](C)C[C@H](OC)[C@H]2O[C@@](O)(C(=O)C(=O)N3CCCC[C@H]3C(=O)O[C@H](/C(C)=C/C3CC[C@@H](OCC(=O)Nc4ccc(F)cc4)[C@H](OC)C3)[C@H](C)[C@@H](O)CC1=O)[C@H](C)C[C@@H]2OC (some centres undefined) | –
6.77 | 9.54 | CC[C@@H]1/C=C(\C)C[C@H](C)C[C@H](OC)[C@H]2O[C@@](O)(C(=O)C(=O)N3CCCC[C@H]3C(=O)O[C@H](/C(C)=C/C3CC[C@@H](OCC(=O)Nc4ccccc4)[C@H](OC)C3)[C@H](C)[C@@H](O)CC1=O)[C@H](C)C[C@@H]2OC (some centres undefined) | 1.4
8.40 | 6.85 | CC[C@@H]1/C=C(\C)C[C@H](C)C[C@H](OC)[C@H]2O[C@@](O)(C(=O)C(=O)N3CCCC[C@H]3C(=O)O[C@H](/C(C)=C/C3CC[C@@H](OCC(=O)O)[C@H](OC)C3)[C@H](C)[C@@H](O)CC1=O)[C@H](C)C[C@@H]2OC (some centres undefined) | > 3
7.32 | 9.10 | CC[C@@H]1/C=C(\C)C[C@H](C)C[C@H](OC)[C@H]2O[C@@](O)(C(=O)C(=O)N3CCCC[C@H]3C(=O)O[C@H](/C(C)=C/C3CC[C@@H](OCC(=O)NCc4ccccc4)[C@H](OC)C3)[C@H](C)[C@@H](O)CC1=O)[C@H](C)C[C@@H]2OC (some centres undefined) | 1.2
9.22 | 9.89 | CC[C@@H]1/C=C(\C)C[C@H](C)C[C@H](OC)[C@H]2O[C@@](O)(C(=O)C(=O)N3CCCC[C@H]3C(=O)O[C@H](/C(C)=C/C3CC[C@@H](OCC(N)=O)[C@H](OC)C3)[C@H](C)[C@@H](O)CC1=O)[C@H](C)C[C@@H]2OC (some centres undefined) | 0.3
7.80 | 9.85 | CC[C@@H]1/C=C(\C)C[C@H](C)C[C@H](OC)[C@H]2O[C@@](O)(C(=O)C(=O)N3CCCC[C@H]3C(=O)O[C@H](/C(C)=C/C3CC[C@@H](OCC(=O)Nc4ccc(O)cc4)[C@H](OC)C3)[C@H](C)[C@@H](O)CC1=O)[C@H](C)C[C@@H]2OC (some centres undefined) | –
8.68 | – | CC[C@@H]1/C=C(\C)C[C@H](C)C[C@H](OC)[C@H]2O[C@@](O)(C(=O)C(=O)N3CCCC[C@H]3C(=O)O[C@H](/C(C)=C/[C@@H]3CC[C@@H](O)[C@H](OC)C3)[C@H](C)[C@@H](O)CC1=O)[C@H](C)C[C@@H]2OC [ASCOMYCIN] | 0.3
– | 8.90 | CO[C@H]1C[C@@H]2CC[C@@H](C)[C@@](O)(O2)C(=O)C(=O)N2CCCC[C@H]2C(=O)O[C@H]([C@H](C)C[C@@H]2CC[C@@H](O)[C@H](OC)C2)CC(=O)[C@H](C)/C=C(\C)[C@@H](O)[C@@H](OC)C(=O)[C@H](C)C[C@H](C)/C=C/C=C/C=C/1C [SIROLIMUS] | 2.1
– | 9.32 | C=CC[C@@H]1/C=C(\C)C[C@H](C)C[C@H](OC)[C@H]2O[C@@](O)(C(=O)C(=O)N3CCCC[C@H]3C(=O)O[C@H](/C(C)=C/[C@@H]3CC[C@@H](O)[C@H](OC)C3)[C@H](C)[C@@H](O)CC1=O)[C@H](C)C[C@@H]2OC [TACROLIMUS ANHYDROUS] | 0.1
